Test results as given in ChEMBL document CHEMBL5715959, “Inhibition of histone methyltransferase EZH2 in Schistosoma mansoni in vitro by GSK343 reduces egg laying and decreases the expression of genes implicated in DNA replication and noncoding RNA metabolism” (2018).
The source made the active and inactive calls. The calls are words filed in the database; no cut-off is given here.

How the values were obtained:
Schistosoma mansoni [1] = assay: Antischistosomal activity against juvenile Schistosoma mansoni assessed as damaged dorsal surface ridge at 20 to 50 uM incubated for 48 hrs by scanning electron microscopy analysis; type: functional, organism-based; details: dose 20-50 µM
Procedure, shortened: (§1)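 Juvenile worms recovered by perfusion, five per well in supplemented RPMI (10% FBS, antibiotics, 37°C, 5% CO2), 2 h adaptation, then exposed 48 h to compound or 0.1% DMSO. Fixed in modified Karnovsky reagent (pH 7.4), washed in cacodylate buffer, post-fixed 1 h in 1% osmium tetroxide, ethanol-dehydrated, critical-point dried, gold-sputtered and imaged by scanning electron microscopy.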

Schistosoma mansoni [2] = assay: Antischistosomal activity against adult Schistosoma mansoni assessed as dead worms incubated for 24 hrs by inverted microscope analysis; type: functional, organism-based
Procedure, shortened: (§2)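 Paired adult worms were cultured in RPMI/10% FBS with antibiotics at 37°C, 5% CO2, with GSK343 or 0.1% DMSO. They were viewed by inverted microscope at 3, 6, 12, 24 and 48 h. Motility was scored on a 0–3 scale (3 full movement, 1.5 partial or immobile but alive, 0 dead); death meant no movement over more than 2 min. Pairing was recorded. Three experiments, each with 10 pairs; mean ± SD.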

Schistosoma mansoni [3] = assay: Antischistosomal activity against adult Schistosoma mansoni assessed as reduction in pairing of couples at 20 uM incubated for 48 hrs by inverted microscope analysis relative to control; type: functional; design: scale not given: the % may be the effect or the level left; procedure, shortened: as §2
Schistosoma mansoni [4] = assay: Antischistosomal activity against juvenile Schistosoma mansoni assessed as presence of blisters in dorsal tegument at 20 to 50 uM incubated for 48 hrs by scanning electron microscopy analysis; type: functional, organism-based; details: dose 20-50 µM; procedure, shortened: as §1
Schistosoma mansoni [5] = assay: Antischistosomal activity against Schistosoma mansoni assessed as change in size at 20 uM incubated for 24 hrs by scanning electron microscopy analysis; type: functional, organism-based
Procedure, shortened: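 Newly transformed schistosomula were held 16 h in M169 with 2% FBS, serotonin, hypoxanthine, hydrocortisone, triiodothyronine and antibiotics at 37°C, 5% CO2, at 2,000 per well. They were then exposed to 20 μM GSK343 or 0.1% DMSO for 24 and 48 h. Fixation was modified Karnovsky (pH 7.4) with 1% osmium post-fix, then ethanol dehydration, critical-point drying, gold coating and SEM. Lengths came from three experiments, each with 20 schistosomula.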

With `CCCc1cc(C)[nH]c(=O)c1CNC(=O)c1cc(-c2ccnc(N3CCN(C)CC3)c2)cc2c1cnn2C(C)C` the Activity (Schistosoma mansoni [1]) was “Active”, the Activity (Schistosoma mansoni [2]) was “Active” and the Activity (Schistosoma mansoni [3]) was roughly 50%. For the same molecule, the Activity (Schistosoma mansoni [4]) was “Active” and the Activity (Schistosoma mansoni [5]) was “inactive”.
